Active and inactive are the calls of the source. No cut-off for these calls is given here. Starred links: 1 amine or outer side, 2 acyl side, 3 side chain; linkers in the order of their positions; H or OH if unused. Positions of bridges follow the written chain, without caps; N, C: chain ends. Non-standard residues stand in square brackets, D forms with d. Residues, ends and D or L forms follow the SMILES beside them. *: point of attachment. X2 = O=C(CCCC[C@@H]1SC[C@@H]2NC(=O)N[C@@H]21)NCCCOCCOCCOCCCN*; X67 = O=C(O)CCNC(=S)NCCCC[C@H](N[*:1])C(=O)[*:2]; X1 = O=C(O)[C@H](CC(=O)*)Sc1ccc2ccccc2c1; Suberoyl = O=C(CCCCCCC(=O)[*:2])[*:1]; β3hR = N=C(N)NCCC[C@H](N)CC(=O)O; Suc = O=C(CCC(=O)[*:2])[*:1]; Bz = O=C(c1ccccc1)*
Key:
[1] = target: T1, NAD-dependent protein deacylase sirtuin-5, mitochondrial (Homo sapiens, UniProt Q9NXA8); experiment: Inhibition of human recombinant N-terminal Strep2-tagged SIRT5 expressed in Escherichia coli BL21 (DE3) using Abz-GVLK(glutaryl)AY(NO2)GV-NH2 as substrate in presence of NAD+ by fluorescence assay
Target sequence in this assay (Q9NXA8 whole entry): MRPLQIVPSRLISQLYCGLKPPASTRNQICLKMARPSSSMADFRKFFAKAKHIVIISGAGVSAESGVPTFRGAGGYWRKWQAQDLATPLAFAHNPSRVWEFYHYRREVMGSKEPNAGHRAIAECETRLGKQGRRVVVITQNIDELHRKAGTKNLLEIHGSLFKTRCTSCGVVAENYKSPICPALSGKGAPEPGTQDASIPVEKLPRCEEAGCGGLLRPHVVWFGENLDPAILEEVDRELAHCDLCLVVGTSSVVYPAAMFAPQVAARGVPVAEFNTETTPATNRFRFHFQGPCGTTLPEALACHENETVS

[2] = target: T1, NAD-dependent protein deacylase sirtuin-5, mitochondrial; experiment: Inhibition of SIRT5 (unknown origin) using GGQSLK[succ]FGKG as substrate after 30 mins
Target sequence in this assay (Q9NXA8 whole entry): as above

[3] = target: T1, NAD-dependent protein deacylase sirtuin-5, mitochondrial; experiment: Inhibition of human SIRT5
Target sequence in this assay (Q9NXA8 whole entry): as above

[4] = target: T1, NAD-dependent protein deacylase sirtuin-5, mitochondrial; experiment: Binding affinity to human N-terminal biotinylated SIRT5 assessed as dissociation rate constant by surface plasmon resonance spectroscopy
Procedure, shortened: (§1)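 Surface plasmon resonance: N-terminally biotinylated Sirt5 (biotinylated via Trypsiligase) immobilized on a streptavidin-coated sensor chip at about 1800 RU. Biotinylated ligand injected at 50 nM in PBS (4 mM KH2PO4, 16 mM Na2HPO4, 115 mM NaCl, pH 7.4). Kinetic constants and affinity obtained by fitting to a 1:1 Langmuir binding model.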
Target sequence in this assay (Q9NXA8 37-310 limits assumed): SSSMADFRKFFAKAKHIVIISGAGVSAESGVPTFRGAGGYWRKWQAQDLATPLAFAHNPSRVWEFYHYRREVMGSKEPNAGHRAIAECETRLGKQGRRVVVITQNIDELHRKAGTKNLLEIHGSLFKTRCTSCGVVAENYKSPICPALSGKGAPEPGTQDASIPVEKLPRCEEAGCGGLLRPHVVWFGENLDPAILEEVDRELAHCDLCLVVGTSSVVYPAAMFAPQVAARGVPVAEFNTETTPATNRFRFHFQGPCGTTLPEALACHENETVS

[5] = target: T1, NAD-dependent protein deacylase sirtuin-5, mitochondrial; experiment: Competitive inhibition of human recombinant N-terminal Strep2-tagged SIRT5 expressed in Escherichia coli BL21 (DE3) using Abz-GVLK(glutaryl)AY(NO2)GV-NH2 as substrate in presence of NAD+ by fluorescence assay
Procedure, shortened: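 Continuous trypsin-coupled fluorescence assay at 37°C: 10 nM SIRT5, 500 µM NAD+, 500 nM trypsin, 5% DMSO, 0.025-5 µM substrate, 0.01-20 µM inhibitor. Buffer: 20 mM Tris, 150 mM NaCl, 5 mM MgCl2, pH 7.8. Excitation 320 nm, emission 420 nm. Measured in duplicate; IC50 determined at 0.03 µM substrate by log(inhibitor) vs normalized response fit.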
Target sequence in this assay (Q9NXA8 whole entry): as the sequence (Q9NXA8 whole entry) above

[6] = target: T2, NAD-dependent protein deacetylase sirtuin-2 (Homo sapiens) (UniProt Q8IXJ6); experiment: Binding affinity to human recombinant N-terminal strep2-tagged SIRT2 (43 to 356 residues) expressed in Escherichia coli BL21 (DE3) at 100 uM by SDS-PAGE/LC-MS based pull down assay
T2 sequence (whole entry): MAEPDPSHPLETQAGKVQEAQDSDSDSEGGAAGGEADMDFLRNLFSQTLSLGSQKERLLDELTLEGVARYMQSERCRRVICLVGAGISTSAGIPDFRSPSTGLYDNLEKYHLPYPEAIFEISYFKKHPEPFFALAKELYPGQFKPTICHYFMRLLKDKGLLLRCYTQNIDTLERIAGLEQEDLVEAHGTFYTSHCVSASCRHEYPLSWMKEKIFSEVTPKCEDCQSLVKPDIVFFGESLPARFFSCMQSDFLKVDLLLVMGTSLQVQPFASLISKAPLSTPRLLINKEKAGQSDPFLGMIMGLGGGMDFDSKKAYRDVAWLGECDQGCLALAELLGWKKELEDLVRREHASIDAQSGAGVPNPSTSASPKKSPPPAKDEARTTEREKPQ
Procedure, shortened: (§2)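 Streptavidin agarose (0.5 ml bed volume) loaded with biotinylated inhibitor (100 µM in PBS) for 30 min, then washed with PBST. Bound protein eluted with 200 mM NaOH; eluates analysed by SDS-PAGE and LC-MS.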

[7] = target: T1, NAD-dependent protein deacylase sirtuin-5, mitochondrial; experiment: Binding affinity to human recombinant N-terminal strep2-tagged SIRT5 expressed in Escherichia coli BL21 (DE3) at 100 uM by SDS-PAGE/LC-MS based pull down assay; procedure, shortened: as §2
Target sequence in this assay (Q9NXA8 37-310 limits assumed): as the sequence (Q9NXA8 37-310 limits assumed) above

[8] = target: T3, NAD-dependent protein deacetylase sirtuin-3, mitochondrial (Homo sapiens) (UniProt Q9NTG7); experiment: Binding affinity to human recombinant N-terminal strep2-tagged SIRT3 (114 to 380 residues) expressed in Escherichia coli BL21 (DE3) at 100 uM by SDS-PAGE/LC-MS based pull down assay; procedure, shortened: as §2
T3 sequence (whole entry): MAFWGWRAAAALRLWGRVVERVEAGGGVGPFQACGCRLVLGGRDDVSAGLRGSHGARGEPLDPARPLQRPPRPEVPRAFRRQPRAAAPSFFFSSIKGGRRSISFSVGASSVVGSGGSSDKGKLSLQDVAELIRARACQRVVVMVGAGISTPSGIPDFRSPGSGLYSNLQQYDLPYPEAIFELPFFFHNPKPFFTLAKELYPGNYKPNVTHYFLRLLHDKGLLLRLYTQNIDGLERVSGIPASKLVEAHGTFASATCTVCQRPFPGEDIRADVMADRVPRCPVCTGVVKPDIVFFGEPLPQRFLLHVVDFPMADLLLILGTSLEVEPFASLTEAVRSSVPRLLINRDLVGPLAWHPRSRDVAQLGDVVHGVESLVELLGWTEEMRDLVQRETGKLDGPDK

[9] = target: T1, NAD-dependent protein deacylase sirtuin-5, mitochondrial; experiment: Binding affinity to human N-terminal biotinylated SIRT5 by surface plasmon resonance spectroscopy; procedure, shortened: as §1
Target sequence in this assay (Q9NXA8 whole entry): as the sequence (Q9NXA8 whole entry) above

[10] = target: T1, NAD-dependent protein deacylase sirtuin-5, mitochondrial; experiment: Inhibition of recombinant human N-terminal His-tagged SIRT5 (34 to 269 residues) expressed in Escherichia coli Transetta(DE3) cells using Benzyl Lys(Succinyl)-AMC substrate after 2 hrs by fluorescence assay
Target sequence in this assay (Q9NXA8 whole entry): as above

[11] = target: NAD-dependent protein deacylase sirtuin-6 (Homo sapiens) (UniProt Q8N6T7); experiment: Inhibition of SIRT6 (unknown origin) up to 50 uM using Ac-EALPKK(myristoyl)TGGNH2 as substrate after 6 mins by HPLC analysis
Procedure, shortened: (§3)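 HPLC activity assay at 37°C with 0 or 50 µM inhibitor, 500 µM NAD+, 5% DMSO, 0.1 µM enzyme and 50 µM substrate, in 20 mM Tris, 150 mM NaCl, 5 mM MgCl2, pH 7.8. Incubation 8 min for SIRT1-3 and 6 min for SIRT6. Stopped with TFA-water (1:9), then analysed by reversed-phase HPLC with detection at 260 nm.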

[12] = target: T3, NAD-dependent protein deacetylase sirtuin-3, mitochondrial (Homo sapiens); experiment: Inhibition of SIRT3 (unknown origin) up to 50 uM using Bz-GVLK(acetyl)EYGV-NH2 as substrate after 8 mins by HPLC analysis; procedure, shortened: as §3
[13] = target: T4, NAD-dependent protein deacetylase sirtuin-1 (Homo sapiens) (UniProt Q96EB6); experiment: Inhibition of SIRT1 (unknown origin) up to 50 uM using Bz-GVLK(acetyl)EYGV-NH2 as substrate after 8 mins by HPLC analysis; procedure, shortened: as §3
T4 sequence (whole entry): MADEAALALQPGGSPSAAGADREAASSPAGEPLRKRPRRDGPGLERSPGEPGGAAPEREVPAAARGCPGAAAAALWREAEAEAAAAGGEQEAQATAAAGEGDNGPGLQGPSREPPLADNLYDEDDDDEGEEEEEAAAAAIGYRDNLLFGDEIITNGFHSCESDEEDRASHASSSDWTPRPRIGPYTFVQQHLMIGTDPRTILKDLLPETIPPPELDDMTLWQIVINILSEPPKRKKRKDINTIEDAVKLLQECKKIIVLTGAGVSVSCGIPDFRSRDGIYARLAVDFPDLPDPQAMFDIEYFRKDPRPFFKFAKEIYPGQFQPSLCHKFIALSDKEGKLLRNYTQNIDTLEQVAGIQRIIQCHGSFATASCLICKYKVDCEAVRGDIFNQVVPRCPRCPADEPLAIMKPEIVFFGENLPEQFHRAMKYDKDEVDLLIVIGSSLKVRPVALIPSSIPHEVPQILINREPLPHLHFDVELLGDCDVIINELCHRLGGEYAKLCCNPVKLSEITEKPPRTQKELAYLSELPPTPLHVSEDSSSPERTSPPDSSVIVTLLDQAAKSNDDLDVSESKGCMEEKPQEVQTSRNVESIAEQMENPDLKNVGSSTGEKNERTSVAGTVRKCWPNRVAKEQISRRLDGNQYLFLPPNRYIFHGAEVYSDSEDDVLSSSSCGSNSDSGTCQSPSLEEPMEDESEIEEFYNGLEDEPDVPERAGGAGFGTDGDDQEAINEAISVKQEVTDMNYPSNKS

[14] = target: T2, NAD-dependent protein deacetylase sirtuin-2 (Homo sapiens); experiment: Inhibition of SIRT2 (unknown origin) up to 50 uM using Bz-GVLK(acetyl)EYGV-NH2 as substrate after 8 mins by HPLC analysis; procedure, shortened: as §3

NAD-dependent protein deacylase sirtuin-6 (Homo sapiens), sequence (Q8N6T7 whole entry): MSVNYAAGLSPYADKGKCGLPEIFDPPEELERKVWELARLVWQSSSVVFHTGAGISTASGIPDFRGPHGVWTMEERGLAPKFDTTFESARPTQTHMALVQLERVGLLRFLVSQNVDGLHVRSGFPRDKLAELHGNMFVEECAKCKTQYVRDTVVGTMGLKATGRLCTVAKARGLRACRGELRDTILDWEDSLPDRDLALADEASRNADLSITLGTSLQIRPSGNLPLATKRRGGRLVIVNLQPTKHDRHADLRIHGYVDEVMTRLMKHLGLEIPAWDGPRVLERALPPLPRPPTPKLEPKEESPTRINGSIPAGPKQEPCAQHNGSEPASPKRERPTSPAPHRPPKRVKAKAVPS

`O=C1c2c(O)cccc2Cc2cccc(O)c21` [ANTHRALIN] gave an IC50 [1] of 453000 nM and an IC50 [2] of 100 nM.
Compound `CC(=O)N[C@H]1CCCCNC(=O)CCCCCCC(=O)NCCCC[C@@H](C(=O)N[C@H](C(N)=O)[C@@H](C)O)NC(=O)[C@H](CCCCNC(=S)NCCC(=O)O)NC(=O)C[C@H](CCCNC(=N)N)NC1=O` (Ac-K[β3hR][X67]KT-NH2; linker 1-4 via Suberoyl) has an IC50 [3] of 7500 nM.
In the case of `CC(C)C[C@H](NC(=O)[C@@H](NC(=O)CNC(=O)CCC(=O)NCCCOCCOCCOCCCNC(=O)CCCC[C@@H]1SC[C@@H]2NC(=O)N[C@@H]21)C(C)C)C(=O)N[C@@H](CCCCNC(=O)C[C@H](Sc1ccc2ccccc2c1)C(=O)O)C(=O)N[C@@H](CCC(=O)O)C(=O)N[C@@H](Cc1ccc(O)cc1)C(=O)NCC(=O)N[C@H](C(N)=O)C(C)C` ({X2-Suc}-GVLK(X1)EYGV-NH2), the koff [4] is reported as 0.00015 s⁻¹, the IC50 [1] is reported as 19.1 nM and the Ki [5] is reported as 13.6 nM. For the same compound, the Activity [6] was “inactive”, the Activity [7] was “Active” and the Activity [8] was “inactive”. It also gave a Kd [9] of 0.12 nM.
With `N#C/C(=C\c1ccc(-c2ccc(C(=O)O)cc2)o1)C(=O)Nc1ccc(C#N)c(F)c1` the IC50 [10] was 5600 nM.
In the case of `CC(C)C[C@H](NC(=O)[C@@H](NC(=O)CNC(=O)c1ccccc1)C(C)C)C(=O)N[C@@H](CCCCNC(=O)C[C@H](Sc1ccc2ccccc2c1)C(=O)O)C(=O)N[C@@H](CCC(=O)O)C(=O)N[C@@H](Cc1ccc(O)cc1)C(=O)NCC(=O)N[C@H](C(N)=O)C(C)C` (Bz-GVLK(X1)EYGV-NH2), the inhibition [11] is reported as “inactive”, the inhibition [12] is reported as “inactive” and the IC50 [1] is reported as 30.3 nM. The inhibition [13] was “inactive”, the inhibition [14] was “inactive” and the Kd [9] was 0.01 nM.

Source: ChEMBL document CHEMBL4033793, “Potent and Selective Inhibitors of Human Sirtuin 5” (J Med Chem, 2018)
